These results are taken from PubChem BioAssay.

SMILES strings stand for the structures. Calls of active or inactive are those of the source.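 The calls were made as follows, unless noted: active = inhibition at or above 50% at 10 µM; inactive = inhibition below 50%.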

Assay [1] can be described thus: inhibitors of TNFa-induced NFkB p65 translocation, primary screen, imaging, HUVEC, MLSMR starter and 10KST1 sets (AID 438;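 active = inhibition above 20% together with a positive visual image hit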;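 also: compound added about 3h40 before a 20 min TNFalpha stimulation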;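 as to inhibition: signal is the nuclear over cytoplasmic p65 intensity ratio per well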). The settings on record: HUVEC TNFa-induced p65 nuclear translocation; cell count: measured here: nuclei count (cytotoxicity indicator), at 2.08 µM; inhibition: at 2 µM, stronger effect = higher value, 0% TNFa-plus-vehicle, 100% no-TNFa wells.
A short description of assay [2]: inhibitors of mutant huntingtin aggregation, primary screen, imaging, exon1htt(103Q)mCFP cells, high-content imaging (AID 483;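 active = visual image review flags a hit and inhibition of aggregation exceeds 20%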;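 also: compound exposure lasted 3 days before fixation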;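 as to nuclei count: percent of the per-plate median nuclei count of sample wells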). The settings on record: exon1htt(103Q)mCFP cell line, aggregate imaging, at 2 µM; inhibition of aggregation: stronger effect = higher value; nuclei count: measured here: cell count, toxicity.
Assay [3] can be described thus: inhibitors of E-selectin induction by TNFa, primary screen, imaging, HUVEC, immunofluorescence, MLSMR starter and 10KST1 sets (AID 487;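 active = visually confirmed hit in the image check and inhibition above 20%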;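 as to inhibition: signal is fraction of cell area covered by stained E-selectin grains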;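 as to nuclei count: 100% = median nuclei count of all wells on the same plate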). The settings on record: HUVEC TNFalpha-induced E-selectin immunofluorescence imaging, at 2 µM; inhibition: stronger effect = higher value; nuclei count: measured here: cell number, toxicity.
Assay [4] concerns the target Voltage-gated potassium channel subunit beta-2 (Rattus norvegicus) (UniProt P62483). The experiment in a line: KvBeta enzyme negative modulators, primary screen, biochemical, NADPH fluorescence (AID 622;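 active = fluorescence slope higher than the sample average by over 3 SD, cut at about -0.22 in these data, passing the limit was not always enough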;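 also: slope of raw intensity against log time taken from 70 to 1610 s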). The settings on record: recombinant KvBeta, 4-cyanobenzaldehyde reduction, at 10 µM, stronger effect = higher value.
Assay [5] shares this target. The experiment in a line: KvBeta positive modulators, primary screen, biochemical, NADPH fluorescence (AID 623;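 active = NADPH fluorescence slope more negative than the mean of all samples by about 3 SD, 99.7% confidence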;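 also: fluorescence intensity change per second fitted from 20 to 320 s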). The settings on record: Recombinant KvBeta, NADPH fluorescence decrease slope, 10 min; at 10 µM; stronger effect = lower value.
Assay [6] has as its target Alpha-2C adrenergic receptor (Homo sapiens) (UniProt P18825). The experiment in a line: modulators of alpha2C/GIRK thallium flux, primary screen, cell-based, HEK293 alpha2C/GIRK1/2 (AID 624;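 active = fluorescence slope after compound addition differing from the mean of all screened samples at 99.7% confidence, in either direction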;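 also: slope of fluorescence ratio to pre-addition baseline per second over 15 to 24 s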). The settings on record: thallium flux BTC fluorescence, at 10 µM, actives lie on both sides.
Assay [7] can be described thus: inhibitors of larval lipid processing in zebrafish, primary screen, whole organism, PED6 fluorescence, gall bladder and intestine (AID 686;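 active = a full or partial loss of lipid-probe fluorescence in the fish gall bladder, intestine or both, judged by eye; inactive = no fluorescence loss, or compound toxic to the fish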;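 also: larvae 5 to 7 days old with five fish per well; signal comes from phospholipase A2 cleavage of quenched PED6 carried via bile; overnight exposure to compound and PED6 before scoring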). The settings on record: Zebrafish larvae PED6 lipid processing, fluorescence scoring; screened at 20 µM (by protocol). A digest of the protocol:
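Test system – live zebrafish larvae aged 5-7 days, whole organism · Buffer or medium – E3 fish medium · Reagent – quenched phospholipase substrate PED6, 100 nM final, ingested by larvae · Doses – 20 µM single dose · Incubation – overnight compound and PED6 incubation · Technique – visual fluorescence microscopy scoring of gall bladder, gut · Read-out basis – visual per-well fluorescence inhibition score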

Assay [8] is described as follows: inhibitors of Sendai virus-induced IRF3 signaling, primary screen, TLR/RLR signaling modifier project, cell-based, Sendai virus stimulus, luciferase, 10K MLSCN set (AID 602276).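 Also: firefly luciferase from ISG56 promoter only with Renilla not read in this screen; 0% = Sendai virus plus DMSO and 100% = medium plus DMSO without virus.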 To be noted: HEK293 RL24 IRF3 luciferase reporter, at 10 µM, stronger effect = higher value. On the technique in general: In a reporter assay the amount or activity of a reporter protein is the signal.

The nature of assay [9]: inhibitors of poly I:C-induced TLR3 signaling, primary screen, cell-based, poly I:C stimulus, luciferase, 10K MLSCN set (AID 602277;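 active = inhibition of the reporter signal at or above 50%; inactive = inhibition below 50%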). To be noted: HEK293-TLR3 RL24 IRF3 luciferase reporter, at 10 µM, stronger effect = higher value.
The target in assay [10] is Muscarinic acetylcholine receptor M4 (Homo sapiens) (UniProt P08173). The experiment in a line: compounds altering M4/GIRK thallium flux, either direction, primary screen, M4 allosteric agonist project, cell-based, HEK293 M4/GIRK, BTC-AM (AID 625;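 active = fluorescence slope after compound addition differing from the mean of all tested samples at 99.7% confidence, mostly higher but some lower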;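 also: thallium influx through GIRK channels coupled to M4 in HEK293 cells with BTC-AM dye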). To be noted: at 10 µM, actives lie on both sides. The method in brief:
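System: HEK293 cells with M4 receptor and GIRK channels | Incubation: Cells overnight at 37 °C, BTC-AM loading 1 h, reads 2 min total | Technique: Kinetic BTC-AM fluorescence sampled at 1 Hz, 10 s pre-addition baseline | Measure: Post-addition slope, 15–24 s, of baseline-normalized fluorescence | Control set: Carbachol positive, DMSO negative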

Sequence of Alpha-2C adrenergic receptor (Homo sapiens) (P18825 whole entry, looked up): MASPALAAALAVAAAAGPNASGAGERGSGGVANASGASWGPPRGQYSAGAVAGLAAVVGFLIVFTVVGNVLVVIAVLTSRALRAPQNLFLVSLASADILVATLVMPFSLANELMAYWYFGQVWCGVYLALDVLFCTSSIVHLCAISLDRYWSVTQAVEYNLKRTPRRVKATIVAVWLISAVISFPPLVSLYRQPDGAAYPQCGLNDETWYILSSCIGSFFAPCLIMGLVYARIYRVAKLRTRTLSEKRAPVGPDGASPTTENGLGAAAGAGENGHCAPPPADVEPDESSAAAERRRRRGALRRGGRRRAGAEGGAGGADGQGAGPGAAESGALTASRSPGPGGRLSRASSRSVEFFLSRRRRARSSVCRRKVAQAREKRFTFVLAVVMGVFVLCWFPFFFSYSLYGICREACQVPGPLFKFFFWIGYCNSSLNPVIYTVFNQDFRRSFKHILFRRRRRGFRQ
Sequence of Voltage-gated potassium channel subunit beta-2 (Rattus norvegicus) (P62483 whole entry, looked up): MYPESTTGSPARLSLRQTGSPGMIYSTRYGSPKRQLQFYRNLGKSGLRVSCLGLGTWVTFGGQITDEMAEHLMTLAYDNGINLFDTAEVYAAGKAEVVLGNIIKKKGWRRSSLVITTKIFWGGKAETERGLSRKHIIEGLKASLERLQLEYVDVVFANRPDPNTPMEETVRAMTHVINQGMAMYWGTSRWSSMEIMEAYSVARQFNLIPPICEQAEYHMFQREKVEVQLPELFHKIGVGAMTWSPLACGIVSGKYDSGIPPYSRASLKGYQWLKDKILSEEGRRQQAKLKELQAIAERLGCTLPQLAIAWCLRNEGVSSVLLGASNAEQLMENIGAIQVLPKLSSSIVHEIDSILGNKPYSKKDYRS
Sequence of Muscarinic acetylcholine receptor M4 (Homo sapiens) (P08173 whole entry, looked up): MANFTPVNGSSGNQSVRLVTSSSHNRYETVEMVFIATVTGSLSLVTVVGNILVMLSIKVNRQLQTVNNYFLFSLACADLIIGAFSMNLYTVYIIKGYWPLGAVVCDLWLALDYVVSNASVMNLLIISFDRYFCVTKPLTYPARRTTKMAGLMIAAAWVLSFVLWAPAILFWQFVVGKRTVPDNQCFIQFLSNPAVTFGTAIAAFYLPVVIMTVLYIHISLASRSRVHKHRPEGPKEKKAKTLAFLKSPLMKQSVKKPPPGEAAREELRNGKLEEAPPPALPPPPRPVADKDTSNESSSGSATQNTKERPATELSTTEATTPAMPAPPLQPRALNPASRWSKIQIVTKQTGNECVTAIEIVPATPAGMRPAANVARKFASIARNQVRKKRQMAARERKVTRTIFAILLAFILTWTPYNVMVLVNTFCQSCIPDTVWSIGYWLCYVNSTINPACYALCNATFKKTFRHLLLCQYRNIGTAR

For orientation: inhibition means the drop in the measured response relative to a control, in per cent. As to `O=C(NC1=NCCS1)c1ccc2c(c1)C(=O)N(Cc1ccco1)C2=O`, the cell count in assay [1] is 447. The inhibition is 0% (inactive) in assay [1], -60.7% (inactive) in assay [3], 19.1% (inactive) in [8] and 24.4% (inactive) in [9]. For the same compound, the inhibition of aggregation in [2] was 19.6% (inactive). For the same compound, the nuclei count stood at 96.6% in assay [2] and 111% in assay [3]. Besides, the fluorescence slope in assay [4] was -0.387 (inactive). Also, the NADPH fluorescence slope in [5] was 2.7e-06 (inactive). In addition, the slope in assay [6] was 0.00529 (inactive). In assay [7], the outcome was inactive.
Turning to `CN(C)C(=O)CSc1nnc2sc3ccccc3n12`, the cell count in [1] amounted to 388. In addition, the inhibition in assay [1] was -9.2% (inactive); in assay [3] it was -32.3% (inactive); in assay [8] it was 15.9% (inactive); in assay [9] it was 23.7% (inactive). For the same compound, the inhibition of aggregation in [2] is -15.4% (inactive). Besides, the nuclei count in assay [2] came to 105%; in [3] it was 102%. Besides, in assay [4], the fluorescence slope is -0.438 (inactive). Moreover, the NADPH fluorescence slope in assay [5] was -2.4e-05 (inactive). The slope in assay [6] was 0.00511 (inactive). Also, the outcome in assay [7] was inactive.
As for `COc1cc(S(=O)(=O)NC2CCCCC2C)ccc1Cl` (stereo not drawn), the cell count in [1] was 691. The inhibition in assay [1] was 4.8% (inactive); in [3] it was -69.9% (inactive); in [8] it was -3.61% (inactive); in assay [9] it was -3.48% (inactive). Besides, the inhibition of aggregation in [2] is -2% (inactive). Besides, the nuclei count in [2] was determined as 114%; in [3], 106%. Also, the fluorescence slope in [4] is -0.411 (inactive). Also, in assay [5], the NADPH fluorescence slope was 2.4e-05 (inactive). For the same compound, the slope in assay [6] is 0.00366 (inactive). Further, in assay [7], the result was inactive.
On to `CCCCCc1nnc(NC(=O)Cc2cccs2)s1`, for which, in assay [1], the cell count is 325. Besides, the inhibition in assay [1] was 3.8% (inactive); in assay [3], -23.7% (inactive); in assay [8] it was 11.9% (inactive); in assay [9], 1.2% (inactive). Besides, in assay [2], the inhibition of aggregation was -1.3% (inactive). Further, the nuclei count in assay [2] came out at 93.5%; in assay [3], 95.6%. Moreover, the fluorescence slope in assay [4] is -0.412 (inactive). The NADPH fluorescence slope in assay [5] was -5.9e-05 (inactive). The slope in assay [6] was 0.00431 (inactive). The result in assay [7] was inactive.
In the case of `Cn1c(=O)cc(SCC(=O)NCc2cccnc2)c2ccccc21`, the cell count in assay [1] turned out to be 634. The inhibition in assay [1] is 2.8% (inactive); in assay [3], -48.7% (inactive); in assay [8], 9.23% (inactive); in assay [9], 9.63% (inactive). Further, in assay [2], the inhibition of aggregation is 3.4% (inactive). Also, the nuclei count in [2] was 104%; in assay [3], 110%. Moreover, the fluorescence slope in [4] was -0.31 (inactive). Moreover, the NADPH fluorescence slope in assay [5] was -3.9e-05 (inactive). For the same compound, in assay [6], the slope was 0.00505 (inactive). Further, in [7], the compound was classed as inactive.
In the case of `CCOC(=O)Nc1ccc2c(c1)N(C(=O)CCN1CCOCC1)c1ccccc1S2`, the cell count in assay [1] was 313. For the same compound, the inhibition in assay [1] is -2.1% (inactive); in assay [3], 3% (inactive); in assay [8] it was 6.28% (inactive); in assay [9] it was 18.1% (inactive). Moreover, the inhibition of aggregation in [2] is 32.1% (inactive). Also, the nuclei count is 100% in assay [2] and 104% in [3]. Besides, the fluorescence slope in [4] is -0.37 (inactive). In addition, the NADPH fluorescence slope in assay [5] is -6.8e-05 (inactive). Also, the slope in assay [6] was 0.00608 (inactive). Besides, the result in [7] was inactive.
For the compound `Cc1ccc(S(=O)(=O)N2CCN(C(=O)CSc3nc4ccccc4c(=O)[nH]3)CC2)c(C)c1`, the cell count in [1] is 541. The inhibition is -30.9% (inactive) in [1], -13.1% (inactive) in assay [3], 8.86% (inactive) in assay [8] and 4.21% (inactive) in assay [9]. Moreover, the inhibition of aggregation in [2] was -12.7% (inactive). In addition, the figures for the nuclei count in assay [2] and in [3] were 113% and 130%, respectively. Besides, the fluorescence slope in assay [4] was -0.331 (inactive). Moreover, the NADPH fluorescence slope in assay [5] was 1.8e-05 (inactive). For the same compound, the slope in [6] was 0.00493 (inactive). In addition, the call in assay [7] was inactive.
On to `Cc1ccc(-n2ncc3c(=O)n(CC(=O)NC4CCCCC4)cnc32)cc1C`, for which the cell count in [1] came to 281. Further, the inhibition in assay [1] is -0.3% (inactive); in assay [3], -3.3% (inactive); in assay [8], 13.5% (inactive); in [9] it was 15.1% (inactive). Also, the inhibition of aggregation in [2] is 4.3% (inactive). The nuclei count in assay [2] stood at 96.7%; in assay [3], 106%. Moreover, the fluorescence slope in assay [4] was -0.575 (inactive); in assay [10], 0.00615 (inactive). In addition, the NADPH fluorescence slope in assay [5] was 2.2e-05 (inactive).
On to `C/C(=C(\C#N)C(=O)NCCCN1CCOCC1)N(C)C`, for which, in [1], the cell count came out at 475. Further, the inhibition in [1] was -11.2% (inactive); in [3], -96.7% (inactive); in assay [8], 1.58% (inactive); in [9], -2.64% (inactive). For the same compound, the inhibition of aggregation in [2] is 20.1% (inactive). The nuclei count in assay [2] was 75.2%; in assay [3], 115%. Moreover, the results for the fluorescence slope in assay [4] and in [10] were -0.581 (inactive) and 0.0035 (inactive), respectively. Further, the NADPH fluorescence slope in assay [5] is -1.9e-05 (inactive).
In the case of `Cc1nc(SCC(=O)Nc2ccccc2C(F)(F)F)c2c(=O)n(C)c(=O)n(C)c2n1`, the cell count in [1] was 414. In addition, the inhibition is -4.7% (inactive) in assay [1], -111% (inactive) in assay [3], 7.4% (inactive) in assay [8] and 13.5% (inactive) in [9]. Also, the inhibition of aggregation in [2] was 1.1% (inactive). Also, the values for the nuclei count in [2] and in assay [3] were 120% and 121%, respectively. Besides, the fluorescence slope in [4] was -0.447 (inactive); in assay [10], 0.0097 (inactive). Also, in assay [5], the NADPH fluorescence slope is 8.7e-05 (inactive).
As for `COc1cccc(S(=O)(=O)Nc2cccnc2)c1`, in assay [1], the cell count was determined as 625. Besides, the inhibition in assay [1] was -15.2% (inactive); in assay [3], -20.1% (inactive); in assay [8], 5.36% (inactive); in assay [9], -3.49% (inactive). In addition, the inhibition of aggregation in [2] was -31.5% (inactive). Moreover, the figures for the nuclei count in [2] and in assay [3] were 119% and 96.4%, respectively. Moreover, the fluorescence slope in assay [4] is -0.552 (inactive); in [10], 0.00542 (inactive). Further, the NADPH fluorescence slope in assay [5] was 3.5e-05 (inactive).
